In ChEMBL document CHEMBL1821716, “Pyrazolopyridine inhibitors of B-RafV600E. Part 2: structure-activity relationships” (Bioorg Med Chem Lett, 2011):

Key:
[1] = target: Proto-oncogene tyrosine-protein kinase Src (Homo sapiens) (UniProt P12931); experiment: Inhibition of SRC at 1 uM
Procedure, shortened: (§1)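 Kinase selectivity panel reported as percent inhibition of each kinase at a single test-compound concentration. Values are means of at least two experiments.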

[2] = Inhibition of basal ERK phosphorylation in human MALME-3M cells; assay type: cell-based
[3] = target: Tyrosine-protein kinase Srms (Homo sapiens) (UniProt Q9H3Y6); experiment: Inhibition of SRMS at 1 uM; procedure, shortened: as §1
[4] = target: Tyrosine-protein kinase Fgr (Homo sapiens) (UniProt P09769); experiment: Inhibition of FGR at 1 uM; procedure, shortened: as §1
[5] = target: Protein-tyrosine kinase 6 (Homo sapiens) (UniProt Q13882); experiment: Inhibition of PTK6 at 1 uM; procedure, shortened: as §1
[6] = target: Tyrosine-protein kinase Lck (Homo sapiens) (UniProt P06239); experiment: Inhibition of LCK at 1 uM; procedure, shortened: as §1
[7] = target: Serine/threonine-protein kinase B-raf (Homo sapiens, UniProt P15056, V600E); experiment: Inhibition of full length B-Raf V600E mutant
[8] = target: T1, Aurora kinase A (Homo sapiens) (UniProt O14965); experiment: Inhibition of aurora A at 1 uM; procedure, shortened: as §1
T1 sequence (whole entry): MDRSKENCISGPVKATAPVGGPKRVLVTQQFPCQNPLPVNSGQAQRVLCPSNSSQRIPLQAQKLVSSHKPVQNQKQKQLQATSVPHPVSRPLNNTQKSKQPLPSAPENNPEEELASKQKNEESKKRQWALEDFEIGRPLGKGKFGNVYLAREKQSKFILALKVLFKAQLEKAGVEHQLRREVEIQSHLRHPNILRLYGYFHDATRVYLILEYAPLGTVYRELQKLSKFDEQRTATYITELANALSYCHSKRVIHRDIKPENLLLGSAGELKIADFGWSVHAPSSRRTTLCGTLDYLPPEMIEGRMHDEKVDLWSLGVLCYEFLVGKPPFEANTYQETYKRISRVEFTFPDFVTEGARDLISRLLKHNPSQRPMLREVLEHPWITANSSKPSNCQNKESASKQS

[9] = target: Receptor-type tyrosine-protein kinase FLT3 (Homo sapiens) (UniProt P36888); experiment: Inhibition of FLT3 at 1 uM; procedure, shortened: as §1
Sequence of Receptor-type tyrosine-protein kinase FLT3 (Homo sapiens) (P36888 whole entry): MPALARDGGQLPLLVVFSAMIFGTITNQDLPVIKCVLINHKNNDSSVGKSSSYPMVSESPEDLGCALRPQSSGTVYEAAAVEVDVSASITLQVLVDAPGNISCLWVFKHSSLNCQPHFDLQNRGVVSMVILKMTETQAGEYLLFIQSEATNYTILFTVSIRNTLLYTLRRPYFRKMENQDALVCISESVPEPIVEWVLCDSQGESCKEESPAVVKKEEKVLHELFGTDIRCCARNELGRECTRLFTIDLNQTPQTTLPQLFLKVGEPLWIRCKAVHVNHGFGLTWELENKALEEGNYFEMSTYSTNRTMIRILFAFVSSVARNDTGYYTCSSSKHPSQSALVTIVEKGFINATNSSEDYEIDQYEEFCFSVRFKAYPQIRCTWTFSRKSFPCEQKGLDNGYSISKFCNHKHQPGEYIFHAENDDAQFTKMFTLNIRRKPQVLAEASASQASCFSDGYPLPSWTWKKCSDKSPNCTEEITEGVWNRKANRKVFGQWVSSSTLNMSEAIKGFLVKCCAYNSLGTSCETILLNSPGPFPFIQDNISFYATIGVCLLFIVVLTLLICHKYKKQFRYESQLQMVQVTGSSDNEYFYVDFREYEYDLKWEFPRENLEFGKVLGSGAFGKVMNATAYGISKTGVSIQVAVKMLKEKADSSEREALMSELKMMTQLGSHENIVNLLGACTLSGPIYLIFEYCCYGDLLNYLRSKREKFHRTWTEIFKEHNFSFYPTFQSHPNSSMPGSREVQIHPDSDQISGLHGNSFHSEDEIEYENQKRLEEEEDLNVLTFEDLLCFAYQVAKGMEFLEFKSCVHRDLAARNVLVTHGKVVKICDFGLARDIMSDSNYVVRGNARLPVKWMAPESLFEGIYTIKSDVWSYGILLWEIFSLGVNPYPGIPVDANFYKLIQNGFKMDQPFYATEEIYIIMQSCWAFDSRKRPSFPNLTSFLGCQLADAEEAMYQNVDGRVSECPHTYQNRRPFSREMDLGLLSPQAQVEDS

Sequence of Tyrosine-protein kinase Srms (Homo sapiens) (Q9H3Y6 whole entry): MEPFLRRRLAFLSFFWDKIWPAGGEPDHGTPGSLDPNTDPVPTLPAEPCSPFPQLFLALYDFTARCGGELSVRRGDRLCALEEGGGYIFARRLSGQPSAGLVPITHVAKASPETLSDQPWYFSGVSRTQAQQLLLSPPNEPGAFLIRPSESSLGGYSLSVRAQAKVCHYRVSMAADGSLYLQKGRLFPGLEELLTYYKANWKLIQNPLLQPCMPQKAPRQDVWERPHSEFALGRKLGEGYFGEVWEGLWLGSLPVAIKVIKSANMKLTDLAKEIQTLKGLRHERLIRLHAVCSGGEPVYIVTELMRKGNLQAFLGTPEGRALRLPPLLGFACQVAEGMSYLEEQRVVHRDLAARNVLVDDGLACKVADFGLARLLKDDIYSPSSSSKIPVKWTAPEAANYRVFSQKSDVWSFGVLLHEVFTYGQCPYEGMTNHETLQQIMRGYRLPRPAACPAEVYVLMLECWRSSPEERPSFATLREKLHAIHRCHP
Sequence of Serine/threonine-protein kinase B-raf (P15056 2-766 V600E limits assumed): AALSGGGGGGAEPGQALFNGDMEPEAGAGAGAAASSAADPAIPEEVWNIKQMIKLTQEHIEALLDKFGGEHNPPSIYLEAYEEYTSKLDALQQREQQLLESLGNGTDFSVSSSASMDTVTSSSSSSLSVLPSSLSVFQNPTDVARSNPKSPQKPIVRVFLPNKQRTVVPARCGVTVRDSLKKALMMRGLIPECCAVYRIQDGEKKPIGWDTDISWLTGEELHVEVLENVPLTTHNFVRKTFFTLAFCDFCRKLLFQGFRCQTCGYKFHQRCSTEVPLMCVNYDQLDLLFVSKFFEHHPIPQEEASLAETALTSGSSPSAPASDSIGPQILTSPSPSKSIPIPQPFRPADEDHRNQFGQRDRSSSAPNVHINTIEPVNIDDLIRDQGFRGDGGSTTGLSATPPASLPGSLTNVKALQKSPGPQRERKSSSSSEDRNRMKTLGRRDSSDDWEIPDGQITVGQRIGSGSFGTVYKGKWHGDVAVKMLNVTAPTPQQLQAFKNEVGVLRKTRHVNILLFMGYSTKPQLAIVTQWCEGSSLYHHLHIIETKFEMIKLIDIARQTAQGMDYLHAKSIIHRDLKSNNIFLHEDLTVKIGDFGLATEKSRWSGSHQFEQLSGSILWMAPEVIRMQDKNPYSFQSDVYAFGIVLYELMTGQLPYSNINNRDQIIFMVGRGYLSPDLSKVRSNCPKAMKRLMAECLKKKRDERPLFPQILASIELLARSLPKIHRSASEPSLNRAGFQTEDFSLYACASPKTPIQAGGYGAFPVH
Sequence of Tyrosine-protein kinase Fgr (Homo sapiens) (P09769 2-529 limits assumed): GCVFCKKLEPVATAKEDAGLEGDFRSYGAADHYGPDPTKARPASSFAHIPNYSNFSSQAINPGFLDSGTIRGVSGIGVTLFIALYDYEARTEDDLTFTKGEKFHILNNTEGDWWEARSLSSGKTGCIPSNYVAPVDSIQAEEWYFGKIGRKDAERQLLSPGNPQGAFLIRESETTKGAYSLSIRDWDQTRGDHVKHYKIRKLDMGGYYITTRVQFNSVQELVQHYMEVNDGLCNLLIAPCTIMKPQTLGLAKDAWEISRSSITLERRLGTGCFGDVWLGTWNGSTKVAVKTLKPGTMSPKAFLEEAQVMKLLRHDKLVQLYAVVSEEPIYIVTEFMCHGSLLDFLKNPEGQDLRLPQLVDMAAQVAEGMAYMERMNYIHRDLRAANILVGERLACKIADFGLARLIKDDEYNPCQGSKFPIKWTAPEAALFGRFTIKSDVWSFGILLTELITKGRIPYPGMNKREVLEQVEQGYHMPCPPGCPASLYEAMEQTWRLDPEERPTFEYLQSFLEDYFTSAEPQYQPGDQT
Sequence of Protein-tyrosine kinase 6 (Homo sapiens) (Q13882 whole entry, looked up): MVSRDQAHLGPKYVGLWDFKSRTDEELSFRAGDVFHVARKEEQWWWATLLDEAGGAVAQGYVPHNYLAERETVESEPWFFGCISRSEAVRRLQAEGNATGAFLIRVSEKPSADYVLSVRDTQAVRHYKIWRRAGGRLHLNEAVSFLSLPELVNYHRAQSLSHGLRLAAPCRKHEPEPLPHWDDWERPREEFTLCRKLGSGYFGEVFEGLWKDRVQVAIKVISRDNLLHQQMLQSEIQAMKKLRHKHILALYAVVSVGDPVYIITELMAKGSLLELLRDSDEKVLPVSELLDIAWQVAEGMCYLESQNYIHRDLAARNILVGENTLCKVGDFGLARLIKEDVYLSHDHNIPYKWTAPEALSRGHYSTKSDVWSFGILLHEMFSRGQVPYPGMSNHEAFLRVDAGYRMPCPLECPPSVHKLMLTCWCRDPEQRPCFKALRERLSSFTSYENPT
Sequence of Proto-oncogene tyrosine-protein kinase Src (Homo sapiens) (P12931 2-536 limits assumed): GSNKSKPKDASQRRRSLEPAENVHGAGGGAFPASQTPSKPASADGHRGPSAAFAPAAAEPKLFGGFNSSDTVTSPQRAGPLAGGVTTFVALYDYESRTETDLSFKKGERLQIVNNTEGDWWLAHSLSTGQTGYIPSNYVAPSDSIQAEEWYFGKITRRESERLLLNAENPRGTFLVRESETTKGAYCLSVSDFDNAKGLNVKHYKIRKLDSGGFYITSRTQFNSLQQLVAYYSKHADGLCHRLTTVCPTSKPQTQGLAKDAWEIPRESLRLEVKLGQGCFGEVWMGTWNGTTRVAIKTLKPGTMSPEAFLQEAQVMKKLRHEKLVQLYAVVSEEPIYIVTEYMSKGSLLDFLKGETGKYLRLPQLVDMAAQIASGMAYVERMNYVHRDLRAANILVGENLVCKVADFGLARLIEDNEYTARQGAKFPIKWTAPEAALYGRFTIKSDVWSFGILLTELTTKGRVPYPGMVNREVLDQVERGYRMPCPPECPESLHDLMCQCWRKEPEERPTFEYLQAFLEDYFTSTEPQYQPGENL
Sequence of Tyrosine-protein kinase Lck (Homo sapiens) (P06239 2-509 limits assumed): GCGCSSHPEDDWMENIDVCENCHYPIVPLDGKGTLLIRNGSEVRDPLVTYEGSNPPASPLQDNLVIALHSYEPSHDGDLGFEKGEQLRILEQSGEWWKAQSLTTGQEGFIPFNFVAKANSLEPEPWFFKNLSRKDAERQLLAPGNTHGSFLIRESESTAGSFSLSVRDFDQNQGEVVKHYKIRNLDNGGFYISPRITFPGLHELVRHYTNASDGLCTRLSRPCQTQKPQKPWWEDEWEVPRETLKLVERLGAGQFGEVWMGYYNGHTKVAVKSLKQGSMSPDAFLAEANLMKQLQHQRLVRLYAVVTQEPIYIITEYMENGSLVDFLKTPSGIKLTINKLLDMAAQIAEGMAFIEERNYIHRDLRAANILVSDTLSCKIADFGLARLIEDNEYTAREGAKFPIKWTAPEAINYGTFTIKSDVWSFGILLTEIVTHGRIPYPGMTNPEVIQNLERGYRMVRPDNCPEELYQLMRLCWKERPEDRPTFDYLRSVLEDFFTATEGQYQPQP

COc1n[nH]c2ncc(NC(=O)c3c(F)ccc(NS(=O)(=O)N4CCCC4)c3F)cc12
inhibition [1]: 52%
IC50 [2]: 18 nM
inhibition [3]: 105%
inhibition [4]: 101%
inhibition [5]: 105%
inhibition [6]: 90%
IC50 [7]: 8.6 nM
inhibition [8]: 47%
inhibition [9]: 85%
